Hits are enriched below; roughly 3.1% of the tested compounds scored in any of these assays.
MEKK3 PB1 HTS – modulators of MEKK3-MEK5 PB1 binding, primary screen, biochemical, wildtype MEKK3, multiplex bead flow cytometry, Alexa488-MEK5; Mitogen-activated protein kinase kinase kinase 3 (Homo sapiens), Q99759; bead-based flow cytometry, Alexa488-MEK5 binding to MEKK3; actives lie on both sides; 0 = blocked by unlabeled MEK5, 100 = vehicle; binding response (% of control), % at 10 µM; actives 1.4% (n = 290,000);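 active = binding response more than 3 SD above or below the average of its plate-row segment, actives on both sides; inconclusive = wells at one plate position flagged as instrument error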;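 note: Alexa488 bead fluorescence after subtracting the streptavidin-only scavenger bead signal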
MEKK2wt PB1 HTS – modulators of MEK5 binding to wildtype MEKK2, primary screen, biochemical, multiplex bead flow cytometry, Alexa488-MEK5; Mitogen-activated protein kinase kinase kinase 2 (Homo sapiens), Q9Y2U5; Alexa488-MEK5 binding to MEKK2 WT; actives lie on both sides; binding response (% of control), % at 10 µM; actives 1.1% (n = 290,000); in the data active = binding response below about 67% or above about 130%; inconclusive = no clear call, values can overlap the other calls; inactive = in between
MEKK2 mut-MEK5 – MEK5 binding signal on mutant MEKK2 PB1, primary screen, biochemical, multiplex bead flow cytometry, Alexa488-MEK5. Alexa488-MEK5 binding to MEKK2 mutant. percent response, % at 10 µM. actives 0.35% (n = 290,000); in the data active = percent response above about 24%, passing the limit was not always enough
PREPL inhibitor – PREPL enzyme inhibitors, primary screen, biochemical, fluorescence polarization | recombinant PREPL, fluorescence polarization activity-based probe | AID 2751, 2010 | actives 0.68% (n = 320,000) | inhibition, % at 5.96 µM | Prolyl endopeptidase-like (Homo sapiens), Q4J6C6;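 note: 0% = enzyme with DMSO and 100% = wells lacking enzyme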
UBC13 polyUb – UBC13 polyubiquitin chain formation inhibitors, primary screen, biochemical, TR-FRET, uHTS | inhibition, % at 20 µM | Ubiquitin-conjugating enzyme E2 N (Homo sapiens), P61088 | actives 0.47% (n = 330,000) | AID 485273, 2010; in the data active = inhibition above about 45%, passing the limit was not always enough; inconclusive = no clear call, values can overlap the other calls
Target sequence (P61088 whole entry, looked up): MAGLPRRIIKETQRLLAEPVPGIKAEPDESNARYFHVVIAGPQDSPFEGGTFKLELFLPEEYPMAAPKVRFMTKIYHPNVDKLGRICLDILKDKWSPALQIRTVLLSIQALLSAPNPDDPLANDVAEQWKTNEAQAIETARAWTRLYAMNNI
Apaf1 inhib – inhibitors of human Apaf-1 apoptosome, primary screen, biochemical, DEVD-Rh110 fluorescence, uHTS. AID 489030, 2010. reconstituted apoptosome caspase-3 activity. Apoptotic protease-activating factor 1 (Homo sapiens), O14727. actives 0.71% (n = 330,000). inhibition, % at 20 µM; active = inhibition of at least 40% at 20 µM;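 note: plate controls were DMSO wells for no effect and DEVD-CHO caspase inhibitor wells for full effect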
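Assay system: Apoptosome proteins | Medium: pH 7.5 Hepes buffer with CHAPS, BSA, DTT | Also added: Cytochrome c and DEVD-Rh110 substrate | Times: 30 min plus 50 min, RT | Detection: Rhodamine 110 fluorescence at Ex 480/Em 540 nm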
PREPL inh cf – human PREPL enzyme inhibitors, confirmation, biochemical, fluorescence polarization; shares compounds with PREPL inhibitor; recombinant PREPL, fluorescence polarization activity probe; actives 67% (n = 2,000); inhibition, % at 5.96 µM;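 note: 0% = protein with DMSO and 100% = wells lacking protein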
* hit, by the source's call. Cut-off read from the data, not from the text of the source, unless noted: active = inhibition above about 43%; inactive = the rest.

Screening CCc1ccc(-n2c(SCC(=O)c3ccc4c(c3)NC(=O)CO4)nc3ccccc3c2=O)cc1 returned MEKK3 PB1 HTS 94, MEKK2wt PB1 HTS 93, MEKK2 mut-MEK5 0, PREPL inhibitor 4, UBC13 polyUb -20 and Apaf1 inhib 4.
`COc1ccc(CCNC(=O)CSc2ncc(C(=O)Nc3ccccc3)c(=O)n2C)cc1` gave PREPL inhibitor -3, UBC13 polyUb 36 and Apaf1 inhib 6.
For CC(=O)Nc1ccc(NC(=O)C(=O)N/N=C/c2cccnc2)cc1 the results were MEKK3 PB1 HTS 85, MEKK2wt PB1 HTS 86, MEKK2 mut-MEK5 -24, PREPL inhibitor 4, UBC13 polyUb 14 and Apaf1 inhib -10.
Screening Cc1ccc(N2CC(C(=O)OCc3nnc(-c4ccccc4)o3)CC2=O)cc1 (centres undefined) returned PREPL inhibitor 8, UBC13 polyUb 1 and Apaf1 inhib 7.
For O=C(c1ccc(N2C(=O)c3ccccc3C2=O)cc1)N1CCCCC1 the results were MEKK3 PB1 HTS 103, MEKK2wt PB1 HTS 106, MEKK2 mut-MEK5 -2, PREPL inhibitor 4, UBC13 polyUb 3 and Apaf1 inhib 1.
Cc1c(CCOC(=O)c2ccc([N+](=O)[O-])cc2)sc[n+]1CC(=O)c1ccccc1 was read as MEKK3 PB1 HTS 104, MEKK2wt PB1 HTS 110, MEKK2 mut-MEK5 1, PREPL inhibitor 63*, UBC13 polyUb 13, Apaf1 inhib 10 and PREPL inh cf 29.
`COc1cc(/C=N\n2nnnc2N)ccc1OCc1ccc(F)cc1` gave MEKK3 PB1 HTS 98, MEKK2wt PB1 HTS 99, MEKK2 mut-MEK5 -9, PREPL inhibitor 31, UBC13 polyUb 17 and Apaf1 inhib 14.
For Cc1occc1-c1nnc(SCc2nc3ccccc3c(=O)n2CC#N)n1C the results were MEKK3 PB1 HTS 95, MEKK2wt PB1 HTS 94, MEKK2 mut-MEK5 2, PREPL inhibitor 43*, UBC13 polyUb 3, Apaf1 inhib 8 and PREPL inh cf 40.
`CCOC(=O)C1=C(COC(=O)Cc2c(F)cccc2Cl)NC(=O)NC1C` (centres undefined) gave PREPL inhibitor -13, UBC13 polyUb -9 and Apaf1 inhib 4.
For Cc1[nH]n(-c2ccccc2)c(=O)c1C=Nc1ccc(S(=O)(=O)N(C)C)cc1 the results were MEKK3 PB1 HTS 105, MEKK2wt PB1 HTS 103, MEKK2 mut-MEK5 -2, PREPL inhibitor 6, UBC13 polyUb -4 and Apaf1 inhib 8.
`CCOC(=O)c1c(C)[nH]c(C(=O)Nc2cc(OCC)c(N3CCOCC3)cc2OCC)c1C` gave PREPL inhibitor 12, UBC13 polyUb 21 and Apaf1 inhib -3.
For COc1ccc(-c2[nH]nc3c2C(c2ccsc2)C(C#N)=C(N)O3)cc1 (centres undefined) the results were MEKK3 PB1 HTS 98, MEKK2wt PB1 HTS 101, MEKK2 mut-MEK5 -1, PREPL inhibitor 89*, UBC13 polyUb 4, Apaf1 inhib -8 and PREPL inh cf -15.
Screening CCC(C(=O)Nc1cccc(C(F)(F)F)c1)c1ccccc1 (centres undefined) returned MEKK3 PB1 HTS 104, MEKK2wt PB1 HTS 108, MEKK2 mut-MEK5 5, PREPL inhibitor 13, UBC13 polyUb 4 and Apaf1 inhib 8.
CC(=O)N1CCN(c2ccc(NCc3ccc(C)cc3)cc2)CC1 was read as MEKK3 PB1 HTS 95, MEKK2wt PB1 HTS 91, MEKK2 mut-MEK5 -8, PREPL inhibitor 74*, UBC13 polyUb 5, Apaf1 inhib 0 and PREPL inh cf 46*.
For COc1ccc(NC(=O)c2sc3ncn(CC(=O)N4CCN(c5ccccn5)CC4)c(=O)c3c2C)cc1OC the results were MEKK3 PB1 HTS 105, MEKK2wt PB1 HTS 106, MEKK2 mut-MEK5 4, PREPL inhibitor 58*, UBC13 polyUb -8, Apaf1 inhib 8 and PREPL inh cf 49*.
Screening CCC(CO)Oc1cc(NCc2ccccc2C(F)(F)F)c2ncn(C(C)C)c2c1 (centres undefined) returned PREPL inhibitor 48*, UBC13 polyUb 7, Apaf1 inhib 37 and PREPL inh cf 20.
Oc1ccc(N=Nc2ccccc2-c2nn[nH]n2)c(O)c1 was read as MEKK3 PB1 HTS 100, MEKK2wt PB1 HTS 99, MEKK2 mut-MEK5 0, PREPL inhibitor 51*, UBC13 polyUb -99, Apaf1 inhib 12 and PREPL inh cf 53*.
Screening O=C(CN1CCN(c2ccc(O)cc2)CC1)Nc1cc([N+](=O)[O-])ccc1Cl returned MEKK3 PB1 HTS 96, MEKK2wt PB1 HTS 15*, MEKK2 mut-MEK5 19, PREPL inhibitor 52*, UBC13 polyUb 8, Apaf1 inhib -5 and PREPL inh cf 53*.
`CC(Nc1nc(-c2ccc(F)cc2)cs1)c1nc2cc(Cl)c(N3CCCCC3)cc2n1CCCO` (centres undefined) gave MEKK3 PB1 HTS 101, MEKK2wt PB1 HTS 107, MEKK2 mut-MEK5 1, PREPL inhibitor 17, UBC13 polyUb -1 and Apaf1 inhib 9.
CCN(CC)CCN(C(=O)c1ccc2c(c1)CCCC2)c1nc2cc(OC)c(OC)cc2s1 was read as MEKK3 PB1 HTS 103, MEKK2wt PB1 HTS 119, MEKK2 mut-MEK5 14, PREPL inhibitor 49*, UBC13 polyUb 32, Apaf1 inhib 48* and PREPL inh cf 34.
For Cn1cnc2cc(NCc3ccc(Cl)cc3)ccc21 the results were MEKK3 PB1 HTS 106, MEKK2wt PB1 HTS 117, MEKK2 mut-MEK5 12, PREPL inhibitor 28, UBC13 polyUb 4 and Apaf1 inhib 11.
Screening Nc1ccccc1C(=O)N1CCc2ccccc21 returned MEKK3 PB1 HTS 99, MEKK2wt PB1 HTS 97, MEKK2 mut-MEK5 -10, PREPL inhibitor 12, UBC13 polyUb -8 and Apaf1 inhib -3.
`COc1ccc(-n2cc(CNCC3CCOCC3)c(-c3cccc(F)c3)n2)cc1` gave MEKK3 PB1 HTS 110, MEKK2wt PB1 HTS 122, MEKK2 mut-MEK5 0, PREPL inhibitor 5, UBC13 polyUb 15 and Apaf1 inhib 9.

Source: PubChem BioAssay
